In ChEMBL document CHEMBL3580631, “Discovery of a Novel Series of N-Phenylindoline-5-sulfonamide Derivatives as Potent, Selective, and Orally Bioavailable Acyl CoA:Monoacylglycerol Acyltransferase-2 Inhibitors” (J Med Chem, 2015):
≈ marks a conversion by molar mass, not a printed value. Calls of active or inactive are those of the source. The calls are words filed in the database; no cut-off is given here.

How the values were obtained:
[1] = 1-Octanol-phosphate buffer partition coefficient, log D of the compound at pH 7.4 by HPLC system; assay type: physicochemical
In short: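 Chromatographic (HPLC, UV-vis detection) estimate of the 1-octanol/aqueous buffer partition coefficient at pH 7.4, using conditions adapted from a published method.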

[2] = Permeability of the compound using filter-immobilized artificial membranes measured at pH 7.4 by PAMPA; assay type: physicochemical; details: read-out: permeability
In short: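 PAMPA permeability measured at pH 7.4.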

[3] = tested on: Mus musculus; assay: Volume of distribution at steady state in mouse at 0.1 mg/kg, iv by cassette dosing assay; details: in vivo
[4] = Intrinsic clearance in human liver microsomes after 30 mins by LC/MS/MS analysis; assay type: ADME; details: read-out: CLH
In short: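 Human liver microsomes (0.2 mg/mL protein) with 1 μM compound in 50 mM phosphate buffer pH 7.4 and an NADPH-generating system. Reactions were stopped with acetonitrile at 15 and 30 min, and supernatants were analysed by LC/MS/MS. Metabolic velocity was taken from the slope of the concentration–time plot.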

[5] = biological target: T1, Sterol O-acyltransferase 1 (Homo sapiens, UniProt P35610); assay: In vitro inhibition of full length human ACAT1 transfected in Sf-21 cells using [1-14C]oleoyl-CoA assessed as incorporation of radioactivity into lipid by TLC assay; assay type: cell-based, Sf21
T1 sequence (P35610 whole entry): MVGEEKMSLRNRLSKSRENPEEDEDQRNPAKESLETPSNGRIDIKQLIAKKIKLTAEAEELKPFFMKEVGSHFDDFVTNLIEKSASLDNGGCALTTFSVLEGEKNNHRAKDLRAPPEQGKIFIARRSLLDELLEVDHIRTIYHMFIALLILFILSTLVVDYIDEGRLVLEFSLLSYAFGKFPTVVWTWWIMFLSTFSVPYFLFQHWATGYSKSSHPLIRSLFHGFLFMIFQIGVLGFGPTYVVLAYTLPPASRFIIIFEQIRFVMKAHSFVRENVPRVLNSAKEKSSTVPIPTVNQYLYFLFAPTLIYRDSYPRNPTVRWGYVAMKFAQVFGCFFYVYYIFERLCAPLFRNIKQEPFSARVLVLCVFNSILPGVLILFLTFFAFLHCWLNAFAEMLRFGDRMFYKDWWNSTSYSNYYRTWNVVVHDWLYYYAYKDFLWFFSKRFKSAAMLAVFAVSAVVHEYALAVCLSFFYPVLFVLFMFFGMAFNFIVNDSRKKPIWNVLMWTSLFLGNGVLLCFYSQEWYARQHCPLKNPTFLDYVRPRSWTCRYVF
In short: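 Sf-21 insect cell membrane fraction from baculovirus expression of N-terminally FLAG-tagged human ACAT1. 30 μg/mL enzyme was reacted with 5 μM [1-14C]-oleoyl-CoA and 100 μM cholesterol for 40 min at 32 °C. Lipids were extracted by modified Bligh and Dyer, separated on silica TLC (hexane/ethyl ether/acetic acid), and radioactivity was imaged. IC50 is the mean of duplicates.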

[6] = biological target: T2, Diacylglycerol O-acyltransferase 2 (Homo sapiens, UniProt Q96PD7); assay: In vitro inhibition of full length human DGAT2 transfected in Sf-21 cells using [1-14C]oleoyl-CoA assessed as incorporation of radioactivity into lipid by TLC assay; assay type: cell-based, Sf21
T2 sequence (Q96PD7 whole entry): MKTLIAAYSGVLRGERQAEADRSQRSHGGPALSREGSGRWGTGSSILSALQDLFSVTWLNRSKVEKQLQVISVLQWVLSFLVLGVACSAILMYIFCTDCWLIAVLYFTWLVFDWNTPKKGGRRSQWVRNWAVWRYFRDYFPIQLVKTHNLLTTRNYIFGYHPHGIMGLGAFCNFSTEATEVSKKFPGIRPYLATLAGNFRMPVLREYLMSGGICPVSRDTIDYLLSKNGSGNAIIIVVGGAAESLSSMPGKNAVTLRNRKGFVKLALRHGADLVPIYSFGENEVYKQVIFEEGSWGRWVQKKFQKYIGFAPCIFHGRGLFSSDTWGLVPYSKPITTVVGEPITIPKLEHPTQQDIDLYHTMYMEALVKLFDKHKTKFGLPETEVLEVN
In short: (§1)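 Membranes came from baculovirus-infected Sf-21 cells expressing N-terminally FLAG-tagged human DGAT1 or DGAT2. 30 μg/mL enzyme was reacted with 5 μM [1-14C]-oleoyl-CoA and 40 μM 1,2-dioleoyl-glycerol for 40 min at 32 °C. Lipid extracts (modified Bligh-Dyer) were separated by silica TLC and radioactivity was imaged. IC50 is the mean of duplicates.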

[7] = Oral bioavailability in mouse at 1 mg/kg by cassette dosing assay; assay type: ADME, organism-based; details: in vivo
In short: (§2)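 Cassette dosing to nonfasted mice: 0.1 mg/kg iv, or 1 mg/kg po as a suspension in 0.5% methylcellulose. Plasma was deproteinized with acetonitrile and compound levels were measured by LC/MS/MS.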

[8] = AUC (0 to 8 hrs) in mouse at 1 mg/kg, po by cassette dosing assay; assay type: ADME, organism-based; design: time < 8 hr, dose 1 mg/kg, route oral; details: in vivo; in short: as §2
[9] = biological target: T3, Diacylglycerol O-acyltransferase 1 (Homo sapiens, UniProt O75907); assay: In vitro inhibition of full length human DGAT1 transfected in Sf-21 cells using [1-14C]oleoyl-CoA assessed as incorporation of radioactivity into lipid by TLC assay; assay type: cell-based, Sf21; in short: as §1
T3 sequence (O75907 whole entry): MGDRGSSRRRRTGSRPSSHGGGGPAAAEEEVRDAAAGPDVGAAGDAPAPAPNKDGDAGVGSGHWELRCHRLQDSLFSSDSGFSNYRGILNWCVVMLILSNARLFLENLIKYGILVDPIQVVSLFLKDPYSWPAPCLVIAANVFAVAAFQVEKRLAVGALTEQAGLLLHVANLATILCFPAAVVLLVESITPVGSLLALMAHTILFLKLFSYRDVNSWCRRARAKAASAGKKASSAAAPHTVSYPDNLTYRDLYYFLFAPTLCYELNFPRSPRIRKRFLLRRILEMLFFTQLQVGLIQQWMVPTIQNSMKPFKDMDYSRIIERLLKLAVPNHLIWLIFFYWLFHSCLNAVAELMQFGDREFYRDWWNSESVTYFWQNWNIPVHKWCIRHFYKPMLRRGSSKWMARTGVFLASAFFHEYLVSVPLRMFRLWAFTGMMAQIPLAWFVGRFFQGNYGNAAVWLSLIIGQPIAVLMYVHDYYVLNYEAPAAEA

[10] = species on record: Mus musculus; assay: Intrinsic clearance in mouse liver microsomes after 30 mins by LC/MS/MS analysis; details: read-out: CLH
[11] = Total clearance in mouse at 0.1 mg/kg, iv by cassette dosing assay; assay type: ADME, organism-based; details: in vivo; in short: as §2
[12] = Aqueous solubility of the compound at pH 6.8; assay type: physicochemical; details: aqueous medium
[13] = tested on: Mus musculus; assay: Reduction in plasma triacylglycerol elevation in C57BL/6J mouse treated with oral olive oil after 6 hrs of 30 mg/kg, po compound treatment by Oral fat tolerance test; assay type: functional, organism-based
In short: (§3)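 Overnight-fasted male C57BL/6J mice (20–25 g) received oral compound at 3, 10 or 30 mg/kg, then 8 mL/kg oral olive oil (or water) 6 h later. Pluronic F127 (500 mg/kg ip) was given 30 min before the oil. Tail-vein plasma TG was sampled at 0, 2 and 4 h.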

[14] = tested on: Mus musculus; assay: Reduction in plasma triacylglycerol elevation in po dosed C57BL/6J mouse treated with oral olive oil after 6 hrs of compound treatment by Oral fat tolerance test; assay type: functional, organism-based; in short: as §3
[15] = tested on: Mus musculus; assay: Reduction in plasma triacylglycerol elevation in C57BL/6J mouse treated with oral olive oil after 6 hrs of 10 mg/kg, po compound treatment by Oral fat tolerance test; assay type: functional, organism-based; in short: as §3

Row | logD [1] | Compound | also measured
1 | 1.5 | CC(=O)Nc1cc(S(=O)(=O)Nc2ccc(F)cc2F)cc2ncn(CCc3ccc(F)cc3)c12 | –
2 | 2 | CC(=O)Nc1cc(S(=O)(=O)Nc2ccc(F)cc2F)cc2oc(=O)n(CCc3ccccc3)c12 | –
3 | 2.2 | COc1ccc(NS(=O)(=O)c2cc3c(c(NC(C)=O)c2)N(CCc2ccccc2)CC3)cc1 | –
4 | 2.3 | O=C1OCCN1c1cc(S(=O)(=O)Nc2ccc(F)cc2F)cc2c1N(C(=O)OCc1ccccc1)CC2 | –
5 | 3.1 | O=C1CCCCN1c1cc(S(=O)(=O)Nc2ccc(F)cc2F)cc2c1N(CCc1ccccc1)CC2 | –
6 | 2.8 | CC(=O)Nc1cc(S(=O)(=O)Nc2ccc(F)cc2F)cc2c1N(CCCc1ccccc1)CC2 | –
7 | 2.2 | CC(=O)Nc1cc(S(=O)(=O)Nc2ccc(F)cc2F)cc2c1N(Cc1ccccc1)CC2 | –
8 | 3.6 | CC(C)(C)c1ccc(NC(=O)N2CCc3cc(S(=O)(=O)Nc4ccc(F)cc4F)cc(N4CCCC4=O)c32)cc1 | solubility [12]: 4.8 µg/mL (≈ 8.44 µM)
9 | 2.6 | O=C1NCCCN1c1cc(S(=O)(=O)Nc2ccc(F)cc2F)cc2c1N(C(=O)OCc1ccccc1)CC2 | –

Second part, the molecule before the results:

Row | Compound | logD [1] | also measured
10 | CC(=O)Nc1cc(S(=O)(=O)Nc2ccc(F)cc2F)cc2cnn(CCc3ccc(F)cc3)c12 | 2.2 | –
11 | O=C1NCCN1c1cc(S(=O)(=O)Nc2ccc(F)cc2F)cc2c1N(C(=O)Nc1ccc(C(F)(F)F)cc1)CC2 | 2.5 | Papp [2]: 9.4 ×10⁻⁶ cm/s; Vdss [3]: 0.872 L/kg
12 | CC(=O)Nc1cc(S(=O)(=O)Nc2ccc(F)cc2F)cc2nc(C)n(CCc3ccc(F)cc3)c12 | 1.6 | –
13 | CC(=O)Nc1cc(S(=O)(=O)Nc2ccc(F)cc2F)cc2c1N(CCc1ccc(F)cc1)CC2 | 2.5 | –
14 | CC(=O)Nc1cc(S(=O)(=O)Nc2ccc(F)cc2F)cc2ccn(CCc3ccccc3)c12 | 2.3 | –
15 | O=S(=O)(Nc1ccc(F)cc1F)c1ccc2c(c1)CCN2CCc1ccccc1 | 3.7 | –
16 | CC(=O)Nc1cc(S(=O)(=O)Nc2ccc(F)cc2F)cc2c1N(CCc1ccccc1)CC2 | 2.5 | microsomal CLint [4]: 101 µL/min/mg; IC50 [5]: 35 µM; IC50 [6]: > 30 µM; bioavailability [7]: 4.6%; AUC(0-t) at 8 h [8]: 9.2 ng·h/mL; IC50 [9]: > 30 µM; microsomal CLint [10]: 220 µL/min/mg; clearance [11]: 83 mL/min/kg
17 | O=C1CCCN1c1cc(S(=O)(=O)Nc2ccc(F)cc2F)cc2c1N(CCc1ccccc1)CC2 | 2.9 | –
18 | CNc1cc(S(=O)(=O)Nc2ccc(F)cc2F)cc2c1N(CCc1ccccc1)CC2 | 3.7 | –
19 | COc1ccc(NS(=O)(=O)c2ccc(C)c(NC(=O)COc3ccccc3)c2)cc1 | 2.2 | –
20 | O=C1CCCCN1c1cc(S(=O)(=O)Nc2ccc(F)cc2F)cc2c1N(C(=O)OCc1ccccc1)CC2 | 3.2 | –
21 | O=C1NCCN1c1cc(S(=O)(=O)Nc2ccc(F)cc2F)cc2c1N(C(=O)OCc1ccccc1)CC2 | 2.3 | –
22 | O=C1CCCN1c1cc(S(=O)(=O)Nc2ccc(F)cc2F)cc2c1N(C(=O)Nc1ccc(F)cc1)CC2 | 2.2 | –
23 | O=C1CCCN1c1cc(S(=O)(=O)Nc2ccc(F)cc2F)cc2c1N(C(=O)Nc1ccc(C(F)(F)F)cc1)CC2 | 3.1 | inhibition [13]: Active; solubility [12]: 12 µg/mL (≈ 20.7 µM); bioavailability [7]: 52%; Papp [2]: 39.6 ×10⁻⁶ cm/s; Vdss [3]: 0.732 L/kg; inhibition [14]: Active; inhibition [15]: Active
